Source: ChEMBL document CHEMBL4513216, “Probing the Open Global Health Chemical Diversity Library for Multistage-Active Starting Points for Next-Generation Antimalarials” (ACS Infect Dis, 2020)

Assay: Toxicity liver stage against HepG2, at 10uM
Assay type: cell-based
Design: test concentration 10 uM, cell line HepG2-A16-CD81EGFP
Conditions: human, HepG2-A16-CD81EGFP cells; read-out: INHIBITION
Procedure, shortened: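 Uninfected HepG2-A16-CD81EGFP cells, 3 × 10^3 per well, 1536-well, plated on prespotted compound at 10 μM final, parasite-free screening media added to match infected plates; puromycin 10 μM positive, DMSO 0.5% negative; run in parallel with 48 h PbLuc assay at 37 °C, 5% CO2; viability by CellTiter-Glo luminescence, normalized to controls.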

SMILES	cytotoxicity at 10 µM [%]
Cc1ccc(S(=O)(=O)N2CCN(CCC#N)CC2)s1	-10.8
CN(C)[C@@H]1CO[C@H](CNC(=O)Nc2ccccc2)[C@H]1O	-0.713
CN1CCC[C@H]1c1nc(-c2cncnc2N)no1	2.6
CNC(=O)[C@@H]1[C@H]2CNCCN2C[C@H]1c1ccccc1	3.28
C/C(NC(=O)c1ccco1)=C1/C(=O)C[C@@H]2[C@H]1C2(C)C	2.41
Cn1ccc2cc(C(=O)Nc3nc[nH]n3)ccc21	1.69
CN1C(=O)C(C)(C)COc2ccc(NS(=O)(=O)Cc3ccccc3)cc21	8.2
O=C(CC1CSc2nccc(=O)n21)NCc1cc(-c2ccco2)on1 (stereo unspecified)	-11.3
O=C(CSC1=NS(=O)(=O)c2cc(Cl)ccc2N1)c1ccccc1	13.6
CNC(=O)C1CCCN(c2nc3c(-c4ccccc4)csc3c(=O)[nH]2)C1 (stereo unspecified)	-1.03
CN(C)S(=O)(=O)NCCn1nc(-c2ccccc2)n(C)c1=O	-2.17
CNC(=O)N1CC[C@H]2N(C)CC[C@@]2(C(=O)Nc2ccccc2)CC1	-17.2
Cn1ncc2c1C(COCC1CC1)CN(Cc1nccs1)C2 (stereo unspecified)	4.49
Cc1ccc(F)cc1NC(=O)c1[nH]ncc1Br	15.7
O=C(c1nn[nH]c1Nc1ccc(Cl)cc1)N1CCSCC1	4.67
Cc1ncc2c(n1)CCCC2NC(=O)c1ccccc1C(=O)O (stereo unspecified)	-11.7
Cc1cc(N2CCCN(c3ccnc(C)c3)CC2)ccn1	-0.943
O=C(COCc1nc(-c2ccncc2)no1)NC1CCCCC1	-8.19
CN(Cc1ncc(-c2ccccc2C(=O)O)s1)c1ncccn1	1.69

SMILES	cytotoxicity at 10 µM [%]
Cc1noc(-c2cnc(NC(C)C)nc2-c2ccco2)c1C	-0.275
c1ccc(OCCN2CCC(c3cnccn3)CC2)cc1	7.56
O=C(c1cc[nH]n1)N1CCCC1c1cncc(CN2CCOCC2)n1 (stereo unspecified)	9.31
NC(=O)c1cn[nH]c1C1CCCN1C(=O)c1ccccn1 (stereo unspecified)	0.893
COc1ccc2[nH]cc(C(=O)N3C[C@@H](O)[C@H](N4CCCC4)C3)c2c1	2.35
CCn1cc(S(=O)(=O)Nc2nc3c(s2)CC(C)CC3)cn1 (stereo unspecified)	9.88
O=C(Cc1ccn[nH]1)N1CCc2cc(Br)sc2C1	4.42
CSc1cc2c(cc1NC(=O)N(C)Cc1ccncc1)OCCO2	11.4
O=S(=O)(Cc1cccc(F)c1)Nc1cc(Cl)ccn1	-8.69
COc1ccc(CNC(=O)c2ccc(=O)n(C)c2)cc1C	2.31
CNC(=O)Cc1noc(-c2cc3c(s2)CCCCCC3)n1	3.76
Cc1nc(CN(C)C(=O)CNC(=O)c2ccc(C#N)cc2)cs1	12.5
CC(c1nc(C2CC2)no1)N1CCN(CCS(C)(=O)=O)CC1 (stereo unspecified)	7.41
N#CCc1ccc(NC(=O)N[C@H](CO)Cc2ccc(O)cc2)cc1	-1.8
Cc1ccc(F)cc1S(=O)(=O)NCc1cccc(CS(C)(=O)=O)c1	-10.6
CCc1nc2n(n1)CC(NCc1nc3ccccc3o1)CC2 (stereo unspecified)	12.4
CN(c1ccc(F)c(F)c1)S(=O)(=O)c1cc2c(c(C(=O)O)c1)OCCO2	-5.38
Cn1ncc2c(N3CCC(CC(=O)N4CCCC4)CC3)ncnc21	4.19
Cn1c(=O)ccn(CC(=O)Nc2cccnc2)c1=O	-1.58

SMILES	cytotoxicity at 10 µM [%]
Cc1nn(C)c2ncc(S(=O)(=O)N3CCCN4CCCC4C3)cc12 (stereo unspecified)	-0.334
NC(=O)[C@@H]1Cc2ccccc2CN1CCc1cccs1	0.436
C=C(C)CN1CCCC(CNS(C)(=O)=O)C1 (stereo unspecified)	5.63
CCn1cnnc1C1CCN(C(=O)c2ccc3c(c2)nnn3C)CC1	10.9
O=C(NCCNc1ncccn1)N1CCCC1c1ccncc1 (stereo unspecified)	-4.65
COCCNC(=O)NCCc1cccc(OC)c1O	9.31
CN(C)C(CNC(=O)c1nc(N2CCOCC2)ncc1Cl)c1cccs1 (stereo unspecified)	8.26
Cc1ncsc1CCN1CCN(C(=O)c2ccc(=O)[nH]c2)CC1	4.38
COCC(C)N(C)C(=O)c1ccc2nncn2c1 (stereo unspecified)	-1.37
Cc1ccccc1C1(CN)CCCCC1	2.29
CN1CCC(NC(=O)Nc2ccc(Br)c(F)c2)C1=O (stereo unspecified)	-147
CC(C)(O)CN1CCN(C(=O)COC2CCCC2)CC1	1.46
CCN1CCN(c2ccc(C(=O)NCc3cc(C)no3)cc2F)CC1	11.2
CN(C)c1ccc(CN(CC2CCCO2)C(=O)c2csnn2)cc1 (stereo unspecified)	-1.59
CNC(=O)NC(=O)C(C)N1CCN(c2ccc(C#N)cc2F)CC1 (stereo unspecified)	2.83
CC(C)N(CC(N)=O)CC(=O)N(C1=CCCCC1)C1CC1	-0.429
CCCN(C)c1ccc(C(=O)NCc2ccnc(C)n2)cc1	6.6
Cc1nc2ncnn2c(C)c1CCC(=O)Nc1cccn(C)c1=O	-9.59
